In the library only some 1.5% were active in any assay of this set; here they are far more common.
Myeloid diff MLP – induction of myeloid progenitor differentiation, primary screen, cell-based, flow cytometry, MLPCN library. ER-HoxA9 myeloid progenitors, lysozyme-GFP differentiation. calls only at 10 µM. actives 1% (n = 360,000). AID 624256, 2012;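 active = normalized GFP-positive differentiation at or above the plate's own cutoff, the solvent-only control mean plus 3 SD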;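 also: cells exposed to compound for four days before flow analysis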
VLA-4 inh – inhibition in human VLA-4 binding assay, primary screen, VLA-4 allosteric modulator project, MLPCN library, flow cytometry, VLA-4 expressing cells; AID 2557, 2010; ligand binding flow cytometry; actives 0.2% (n = 330,000); inhibition, % (about 7 µM as worked out from the volumes in the protocol); in the data active = inhibition above about 50%
SENP1 inh – human SENP1 catalytic domain inhibitors, primary screen, biochemical, FRET, uHTS | actives 0.21% (n = 360,000) | recombinant SENP1 catalytic domain, CyPet-SUMO1-YPet FRET cleavage | inhibition, % at 10 µM | Sentrin-specific protease 1 (Homo sapiens), Q9P0U3;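 active = inhibition at least 30% at 10 µM, raw YFP signal under a set limit, fluorescence ratio 0.5 to 1.5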;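 also: 0% = enzyme with DMSO and 100% = no enzyme wells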
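Test system: recombinant human SENP1 catalytic domain, His6-tagged / Medium: pH 8 Tris buffer with EDTA, NaCl, BME, BSA, NP40, catalase / Also added: SUMO1 FRET substrate flanked by Cypet and Ypet, 25 nM / Times: 50 min reaction at room temperature / Signal: FRET, CFP and YFP emission / Control set: no-enzyme low control and enzyme-plus-DMSO high control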
Platelet DG rel – inhibitors of platelet dense granule secretion, primary screen, cell-based, MLPCN, human platelets; inhibition, %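 (compounds screened at 7.5 µM in platelet-rich plasma)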; actives 0.22% (n = 300,000); AID 1663, 2009; human platelet-rich plasma, SFLLRN dense granule ATP release, luminescence;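 active = mean replicate score, as percent of positive control, at or above 50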
Myeloid diff – inducers of myeloid progenitor differentiation, confirmation, cell-based, GFP/Mac1 flow cytometry, cherry pick 01; shares compounds with Myeloid diff MLP; ER-HoxA9 myeloid progenitors, GFP/Mac1 double-positive flow; calls only; actives 2% (n = 2,300); AID 651706, 2012;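 active = share of green or green-and-red cells above 9 and 9% in run 1 or 4 and 3% in run 2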
GFP autofluor – flagged as fluorescent in myeloid differentiation counter-screen; actives 7.4% (n = 2,300); shares compounds with Myeloid diff MLP; ER-HoxA9 myeloid progenitors, no estrogen, GFP autofluorescence flow cytometry; vehicle wells 0%, positive control 100%; fluorescence response, % (concentration not given with the values);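 active = over 5% cells positive for green fluorescent reporter, or over 2% positive for both it and APC stain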;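 also: range taken on the double positive population between DMSO and positive control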
Starred values were filed as active, the others as inactive; i = inactive; nt = not tested or not shown; + = active, no number.

SMILES | Myeloid diff MLP | VLA-4 inh | SENP1 inh | Platelet DG rel | Myeloid diff | GFP autofluor
CCCCCCCC(=O)NNC(=O)c1ccc(F)cc1 | i | -3 | 1 | 4 | i | 1
CCC(=O)N1CCc2cc(Br)cc(S(=O)(=O)CCC(=O)NCC3CCCO3)c21 (stereo not given) | + | 12 | 3 | 3 | i | 0
CCOc1ccc(CN(C)CC(=O)Nc2cccc3ccccc23)cc1OC | i | -3 | 0 | -10 | i | 0
COc1ccc(-n2c(SCC(=O)Nc3ccc(C(=O)O)cc3)nnc2-c2ccccc2)cc1OC | i | 8 | 0 | 4 | nt | nt
O=C(NC1CC1)c1cccc(NC(=O)c2cnn(-c3ccccc3)n2)c1 | + | 3 | -2 | nt | i | 4
CCC1CCCCN1C(=O)COC(=O)CN(C)S(=O)(=O)c1ccc(NC(C)=O)cc1 (stereo not given) | i | 2 | 1 | 5 | nt | nt
CCc1ccc(NC(=O)CCn2nc(C)c(S(=O)(=O)N3CCCCC3)c2C)cc1 | i | 9 | 4 | -1 | nt | nt
CC(=O)Nc1cc(-c2ccccc2Cl)cn2c(-c3ccc(S(C)(=O)=O)cc3)cnc12 | + | nt | -7 | nt | i | 0
Cc1ccc(C)c(OCCC(=O)OCC(=O)NCCc2ccc(S(N)(=O)=O)cc2)c1 | i | 4 | 2 | 16 | nt | nt
CCOc1cccc(=O)c2c(C)oc(C)c12 | i | 8 | 9 | 2 | i | 1
Cc1cccc(C)c1-n1c(C)nn(-c2ncc(C(F)(F)F)cc2Cl)c1=O | i | 1 | 2 | -3 | i | 0
O=c1[nH]c(/C=C2\C=Nc3ccccc32)c(O)n1Cc1ccccc1F | i | 8 | -39 | 1 | i | 0
Cc1c(N=C2NN=C(c3c[nH]c4ccccc34)CS2)c(=O)n(-c2ccccc2)n1C | + | -40 | -10 | 12 | i | 5
COc1ccc(NC(=O)NCCc2cccc(Cl)c2)cc1OC | i | 15 | 0 | 0 | nt | nt
Cc1ccc(NC(=O)c2nc[nH]c2C(=O)NC2CCN(C(=O)OC(C)(C)C)CC2)cc1 | i | -10 | 1 | nt | nt | nt
Cc1csc(NC(=O)Cc2ccccc2Cl)n1 | i | 4 | -10 | -3 | nt | nt
CC(C)(C)c1ccc(S(=O)(=O)NCCOCC(F)(F)C(F)F)cc1 | + | -5 | -2 | 10 | i | 0
FC(F)(F)c1ccccc1CN1CCN(C2CCCCCC2)CC1 | i | -6 | -1 | 9 | nt | nt
O=C(COC(=O)c1cccs1)NCc1ccc2c(c1)OCO2 | + | -21 | 1 | 0 | i | 0
Cc1ccc(C(=O)Nc2ccc3c(c2)OCO3)cc1NC(=O)c1ccco1 | i | 25 | 3 | -1 | nt | nt
CCN(C(=O)CSc1nc(C)nc2sc(C)c(C)c12)C1CCS(=O)(=O)C1 (stereo not given) | i | 46 | 0 | nt | nt | nt
O=C1OC(/C(=C\Nc2cc(Cl)ccc2O)[N+](=O)[O-])c2ccccc21 (stereo not given) | i | -10 | 2 | 1 | i | 0
COC(=O)C(C)(C)c1cccnc1C#N | i | nt | 1 | nt | i | 0
O=C(N/N=C/c1ccc([N+](=O)[O-])o1)C(=O)Nc1ccc(C(=O)O)cc1 | i | -9 | -2 | 4 | nt | nt
CC1(C)COCN1S(=O)(=O)c1ccc(C(=O)Nc2nnc(-c3ccc(Cl)s3)o2)cc1 | nt | 8 | nt | 0 | nt | nt
SMILES | Myeloid diff MLP | VLA-4 inh | SENP1 inh | Platelet DG rel | Myeloid diff | GFP autofluor
Cn1c(NCc2cccnc2)nc2cc(-c3cccc(C(=O)NCCO)c3)sc2c1=O | + | nt | -3 | nt | i | 1
CN(CC(=O)Nc1ccccc1Cl)C(=O)Cn1cnc2ccccc2c1=O | i | nt | 1 | nt | nt | nt
Cc1ccc(S(=O)(=O)NCc2ccncc2)cc1C | i | -2 | -1 | -7 | nt | nt
O=C(O)CN(c1ccccn1)S(=O)(=O)c1ccc(Cl)cc1 | + | 21 | 0 | -2 | i | 1
Cn1c(C(=O)NCC2CCCO2)cc2c(=O)[nH]c3ccccc3c21 (stereo not given) | i | 10 | 0 | 3 | i | 1
N#Cc1c(C#N)c(SSc2c(C#N)c(C#N)c(N)n2-c2ccccc2)n(-c2ccccc2)c1N | i | nt | -2 | nt | nt | nt
Cc1ccccc1C1CC(c2ccccc2OC(F)F)Nc2ncnn21 (stereo not given) | i | 8 | 2 | -1 | nt | nt
C[n+]1c(/C=C/c2ccc(O)cc2)ccc2ccccc21 | i | -36 | 24 | 6 | nt | nt
Cc1nn(Cc2cccc(C(=O)Nc3ccn(Cc4c(F)c(F)cc(F)c4F)n3)c2)c(C)c1[N+](=O)[O-] | i | 5 | 4 | -8 | nt | nt
Cc1ccc(/C=N/Nc2nc3ccccc3s2)o1 | i | 12 | -24 | -3 | i | 0
C[C@H]1CN(C2CCCCC2)C(=O)[C@@H]1CC(=O)Nc1ccc(Br)cc1 | i | nt | 1 | nt | nt | nt
CCOC(=O)N1CCN(C(=O)C2CCN(C(=O)c3ccc([N+](=O)[O-])cc3)CC2)CC1 | i | 15 | 1 | 3 | nt | nt
COCCCN(C(=O)CSCc1c(C)noc1C)c1c(N)n(Cc2ccccc2)c(=O)[nH]c1=O | i | 6 | -31 | 1 | nt | nt
O=C(NCCCC1CCCC1)C1CCC(=O)N(Cc2cccc(C(F)(F)F)c2)C1 (stereo not given) | + | -2 | -1 | -11 | i | 0
CCOC(=O)Nc1nc(C)c(C(=O)c2ccc(Cl)cc2)s1 | i | 2 | 2 | 0 | i | 0
CCOC(=O)c1c(NC(=O)C(C)Sc2cccc[n+]2[O-])sc2c1CCN(Cc1ccccc1)C2 (stereo not given) | + | 9 | -25 | nt | i | 0
COc1ccccc1NC(=O)c1c(NC(=O)c2ccco2)sc2c1CCC2 | + | 5 | -32 | -5 | i | 1
COc1cc(C2C3=C(CC(C)(C)CC3=O)Nc3ccccc3N2C(C)=O)cc(OC)c1OC (stereo not given) | i | 1 | 0 | -4 | i | 0
COc1ccccc1CCNC(=O)c1ccoc1C | + | 5 | 2 | 9 | i | 0
O=C(Nc1ccccc1)c1ccccc1CCc1ccccc1 | i | 9 | -2 | 0 | nt | nt
Cc1nnc(SCCn2c(N(C)Cc3ccccc3)nc3c2c(=O)[nH]c(=O)n3C)s1 | + | -13 | 1 | 1 | i | 0

Source: PubChem (several laboratories)
